From ChEMBL document CHEMBL5046239, “Development of novel phenoxyalkylpiperidines as high-affinity Sigma-1 (σ1) receptor ligands with potent anti-amnesic effect” (Eur J Med Chem, 2022)
pEC50, pKi: −log10 of the molar value. Active and inactive are the calls of the source. The calls are words filed in the database; no cut-off is given here.

What was measured:
[1] = molecular target: Sigma non-opioid intracellular receptor 1 (Cavia porcellus, UniProt Q60492); experiment: Displacement of [3H](+)-pentazocine from sigma 1 receptor in guinea pig brain membranes measured after 120 mins by scintillation counting method; type: cell membranes, Membrane
Sequence of Sigma non-opioid intracellular receptor 1 (Q60492 whole entry): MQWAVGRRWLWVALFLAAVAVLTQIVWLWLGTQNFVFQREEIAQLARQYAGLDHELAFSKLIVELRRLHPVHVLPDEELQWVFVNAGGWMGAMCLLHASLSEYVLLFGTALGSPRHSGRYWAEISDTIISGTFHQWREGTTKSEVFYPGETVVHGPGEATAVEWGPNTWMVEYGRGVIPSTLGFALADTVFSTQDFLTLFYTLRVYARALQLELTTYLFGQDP

C6 = experiment: Cytotoxicity against rat C6 cells assessed as cell viability measured after 48 hrs by MTT assay; type: functional, cell-based; settings: C6, 48 h
Mus musculus [2] = experiment: Cognitive enhancing effect in dizocilpine induced amnesia Swiss mouse model assessed as reduction in memory impairment at 1 to 10 mg/kg, ip pretreated for 10 mins followed by dizocilpine addition measured after 20 mins by Y-maze test; type: functional, organism-based; settings: dose 1-10 mg/kg, time 30.0 min
Procedure, shortened: (§1)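 Male Swiss OF-1 mice, 7–9 weeks old, n = 12–16 per group. Test drug given ip in saline 10 min before dizocilpine (0.15 mg/kg ip), which was given 20 min before the Y-maze session or passive avoidance training. NE-100 (1 mg/kg ip) was given at the same time as the test drug where used. Read-outs were Y-maze alternation and step-through latency at 24 h retention. Statistics were ANOVA with Dunnett's test, or Dunn's test for latency.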

MCF7 = experiment: Cytotoxicity against human MCF7 cells assessed as cell viability measured after 48 hrs by MTT assay; type: functional, cell-based; settings: MCF7, 48 h
Procedure, shortened: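 MCF7 cells grown in DMEM with 10% FBS, glutamine and pen-strep at 37 °C, 5% CO2. Seeded at 25,000 cells/well and dosed the next day at 1–100 μM for 48 h. Solvent controls included. MTT 0.5 mg/mL for 3–4 h, formazan dissolved in DMSO/EtOH, absorbance read at 570/630 nm.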

SH-SY5Y = experiment: Cytotoxicity against human SH-SY5Y cells assessed as cell viability measured after 48 hrs by MTT assay; type: functional, cell-based
Procedure, shortened: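 SH-SY5Y cells grown in MEM/Ham's F12 (1:1) with 10% FBS, glutamine and pen-strep at 37 °C, 5% CO2. Seeded at 25,000 cells/well and dosed the next day at 1–100 μM for 48 h. Solvent controls included. MTT 0.5 mg/mL for 3–4 h, formazan dissolved in DMSO/EtOH, absorbance read at 570/630 nm.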

Mus musculus [3] = experiment: Cognitive enhancing effect in dizocilpine induced amnesia Swiss mouse model assessed as reduction in memory impairment at 1 to 10 mg/kg, ip pretreated for 10 mins followed by dizocilpine addition in presence of NE-100 measured after 20 mins by Y-maze test; type: functional, organism-based; settings: dose 1-10 mg/kg, time 30.0 min; procedure, shortened: as §1
[4] = molecular target: T1, Sigma intracellular receptor 2 (Rattus norvegicus, UniProt Q5U3Y7); experiment: Displacement of [3H]DTG from sigma 2 receptor in Wistar Han rat liver membranes measured after 120 mins by scintillation counting method; type: cell membranes, Membrane
T1 sequence (Q5U3Y7 whole entry): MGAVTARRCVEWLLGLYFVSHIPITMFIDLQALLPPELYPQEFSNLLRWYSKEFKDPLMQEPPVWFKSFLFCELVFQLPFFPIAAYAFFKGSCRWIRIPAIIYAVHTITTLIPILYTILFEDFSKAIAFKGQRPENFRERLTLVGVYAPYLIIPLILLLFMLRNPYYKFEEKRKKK

Mus musculus [5] = experiment: Cognitive enhancing effect in dizocilpine induced amnesia Swiss mouse model assessed as increase in latency time at 1 to 10 mg/kg, ip pretreated for 10 mins followed by dizocilpine addition in presence of NE-100 measured after 20 mins by step-through passive avoidance test; type: functional, organism-based; settings: dose 1-10 mg/kg, time 30.0 min; procedure, shortened: as §1
Mus musculus [6] = experiment: Cognitive enhancing effect in dizocilpine induced amnesia Swiss mouse model assessed as increase in latency time at 1 to 10 mg/kg, ip pretreated for 10 mins followed by dizocilpine addition measured after 20 mins by step-through passive avoidance test; type: functional, organism-based; settings: dose 1-10 mg/kg, time 30.0 min; procedure, shortened: as §1
HepG2 = experiment: Cytotoxicity against human HepG2 cells assessed as cell viability measured after 48 hrs by MTT assay; type: functional, cell-based; settings: HepG2, 48 h
Procedure, shortened: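 HepG2 cells grown in MEM with 10% FBS, glutamine, pen-strep and NEAA at 37 °C, 5% CO2. Seeded at 25,000 cells/well and dosed the next day at 1–100 μM for 48 h. Solvent controls (EtOH, DMSO) included. MTT 0.5 mg/mL for 3–4 h, formazan dissolved in DMSO/EtOH, absorbance read at 570/630 nm.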

Mus musculus [7] = experiment: Cognitive enhancing effect in dizocilpine induced amnesia Swiss mouse model assessed as increase in latency time at 0.03 to 0.3 mg/kg, ip pretreated for 10 mins followed by dizocilpine addition measured after 20 mins by step-through passive avoidance test; type: functional, organism-based; settings: dose 0.03-0.3 mg/kg, time 30.0 min; procedure, shortened: as §1
Mus musculus [8] = experiment: Cognitive enhancing effect in dizocilpine induced amnesia Swiss mouse model assessed as reduction in memory impairment at 0.03 to 0.3 mg/kg, ip pretreated for 10 mins followed by dizocilpine addition in presence of NE-100 measured after 20 mins by Y-maze test; type: functional, organism-based; settings: dose 0.03-0.3 mg/kg, time 30.0 min; procedure, shortened: as §1
Mus musculus [9] = experiment: Cognitive enhancing effect in dizocilpine induced amnesia Swiss mouse model assessed as reduction in memory impairment at 0.03 to 0.3 mg/kg, ip pretreated for 10 mins followed by dizocilpine addition measured after 20 mins by Y-maze test; type: functional, organism-based; settings: dose 0.03-0.3 mg/kg, time 30.0 min; procedure, shortened: as §1
Mus musculus [10] = experiment: Cognitive enhancing effect in dizocilpine induced amnesia Swiss mouse model assessed as increase in latency time at 0.03 to 0.3 mg/kg, ip pretreated for 10 mins followed by dizocilpine addition in presence of NE-100 measured after 20 mins by step-through passive avoidance test; type: functional, organism-based; settings: dose 0.03-0.3 mg/kg, time 30.0 min; procedure, shortened: as §1

pKi [1]	pKi [4]	SMILES	pEC50 (C6)	also measured
9.05	6.77	COc1ccc(OCCN2CCC(C)CC2)cc1	< 4.00	Activity (Mus musculus [2]): Active; pEC50 (MCF7): < 4.00; pEC50 (SH-SY5Y): < 4.00; Activity (Mus musculus [3]): inactive; Activity (Mus musculus [5]): inactive; Activity (Mus musculus [6]): Active; pEC50 (HepG2): < 4.00
8.83	6.14	COc1ccc(OC[C@H](C)N2CCC(C)CC2)cc1	–	–
7.69	7.11	C[C@@H]1CCCCN1CCOc1ccc(Cl)cc1	–	–
9.47	6.73	CC1CCN([C@@H](C)COc2ccc(Cl)cc2)CC1	–	–
7.78	7.16	C[C@H]1CCCCN1CCOc1ccc(Cl)cc1	–	–
7.44	6.52	COc1ccc(OCCN2CCCC[C@H]2C)cc1	–	–
< 5.30	6.39	CC1(C)CCCC(C)(C)N1CCOc1ccc(Cl)cc1	< 4.00	–
7.63	7.28	COc1ccc(OCCCN2[C@H](C)CCC[C@@H]2C)cc1	–	–
7.36	6.76	COc1ccc(OCCN2CCCC[C@@H]2C)cc1	–	–
–	6.62	CC1CCN(CCOc2ccc(Cl)cc2)CC1	< 4.00	Activity (Mus musculus [7]): Active; Activity (Mus musculus [8]): inactive; Activity (Mus musculus [9]): Active; Activity (Mus musculus [10]): inactive; pEC50 (MCF7): < 4.00; pEC50 (SH-SY5Y): < 4.00; pEC50 (HepG2): < 4.00
< 5.30	6.09	COc1ccc(OCCN2C(C)(C)CCCC2(C)C)cc1	< 4.00	–
8.35	7.76	C[C@@H]1CCC[C@H](C)N1CCCOc1ccc(Cl)cc1	–	–
8.94	6.73	COc1ccc(OC[C@@H](C)N2CCC(C)CC2)cc1	< 4.00	–
6.42	6.20	COc1ccc(OCCN2[C@H](C)CCC[C@@H]2C)cc1	–	–
7.23	6.94	C[C@@H]1CCC[C@H](C)N1CCOc1ccc(Cl)cc1	–	–
8.93	7.28	CC1CCN([C@H](C)COc2ccc(Cl)cc2)CC1	< 4.00	–
